The subject of test [1] is MCF7. As to the kind of experiment: Inhibition of cell growth in human MCF7 cells after 4 days by wst-8-based colorimetric analysis. The class given is functional. The following applies: MCF7, 96 h. In outline: (§1)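 Cells seeded at 1500/well overnight, then exposed to graded compound doses for 4 days. Growth read by colorimetric WST-8 assay. GI50 from fitted curves. MCF-7 cells were kept in DMEM, 10% FBS, passages 3−8; human mammary epithelial cells were run the same way.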

The subject of test [2] is MCF7. As to the kind of experiment: Inhibition of cell growth in human MCF7 cells after 4 days by wst-8-based colorimetric analysis relative to control. In kind it is functional. In outline: as §1
The subject of test [3] is MCF7. Put plainly: Antiproliferative activity against human MCF7 cells at 10 to 300 nM after 5 days by crystal violet staining based assay. The class given is functional, cell-based. In outline:
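MCF-7 cells in DMEM with 10% FBS and penicillin/streptomycin, passages 3−8, exposed to compounds at 10, 100 and 300 nM for 5 days, then fixed and stained with crystal violet.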

Test [4] is described as follows: Binding affinity to His-TEV-tagged VHL (54 to 213 residues) (unknown origin)/Elongin B (1 to 118 residues)/Elongin C (1 to 96 residues) expressed in Escherichia coli BL21(DE3) by FP assay. Set-up: species or system Homo sapiens. In short, it runs like this: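 Competitive FP. Tracer is a fluorescent VHL ligand (Kd 2.3 nM). VHL–ElonginB/C complex and tracer each at 5 nM final, preincubated. Compound in DMSO (5 µL into 95 µL) for 60 min at room temperature with shaking. Ex 485/em 530 nm. IC50 by nonlinear regression; Ki from probe KD and protein/probe concentrations. Duplicate, three independent experiments.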

Test [5] concerns the target T1, von Hippel-Lindau disease tumor suppressor/Estrogen receptor/Cullin-2 (Homo sapiens, UniProt P03372+P40337+Q13617). As to the kind of experiment: Protac activity against VHL/cullin2/ERalpha in human MCF7 cells assessed as ERalpha degradation by measuring ER protein/GADPH ratio at 1 nM after 4 hrs by Western blot analysis relative to control. In kind it is cell-based. In short, it runs like this:
(§2)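 MCF-7 cells (DMEM, 10% FBS, passages 3−8) exposed 4 h. Lysed in RIPA with protease inhibitors; equal protein on 10% SDS-PAGE, PVDF, anti-ERα blot. Membranes stripped and reprobed for GAPDH. ERα/GAPDH ratio normalized to DMSO = 100; DC50 from densitometry of the dose series.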

Test [6] addresses T1, von Hippel-Lindau disease tumor suppressor/Estrogen receptor/Cullin-2. As to the kind of experiment: Protac activity against VHL/cullin2/ERalpha in human MCF7 cells assessed as ERalpha degradation by measuring ER protein/GADPH ratio at 10 nM after 4 hrs by Western blot analysis relative to control. The class given is cell-based. In outline:
as §2

The target is the same in test [7]. Put plainly: Protac activity against VHL/cullin2/ERalpha in human MCF7 cells assessed as ERalpha degradation by measuring ER protein/GADPH ratio at 100 nM after 4 hrs by Western blot analysis relative to control. The class given is cell-based. In short, it runs like this:
as §2

Test [8] has the same target. Put plainly: Protac activity against VHL/cullin2/ERalpha in human MCF7 cells assessed as ERalpha degradation by measuring ER protein/GADPH ratio at 1000 nM after 4 hrs by Western blot analysis relative to control. The class given is cell-based. In outline:
as §2

Test [9] addresses T2, Protein cereblon/Estrogen receptor/Cullin-4A (Homo sapiens) (UniProt P03372+Q96SW2+Q13619). As to the kind of experiment: Protac activity against cereblon/cullin 4A/ERalpha in human MCF7 cells assessed as ERalpha degradation by measuring ER protein/GADPH ratio at 1 nM after 4 hrs by Western blot analysis relative to control. The class given is cell-based. In outline: as §2

Test [10] deals with T2, Protein cereblon/Estrogen receptor/Cullin-4A (Homo sapiens). As to the kind of experiment: Protac activity against cereblon/cullin 4A/ERalpha in human MCF7 cells assessed as ERalpha degradation by measuring ER protein/GADPH ratio at 10 nM after 4 hrs by Western blot analysis relative to control. In kind it is cell-based. In outline: as §2
For test [11] the target is unchanged. Put plainly: Protac activity against cereblon/cullin 4A/ERalpha in human MCF7 cells assessed as ERalpha degradation by measuring ER protein/GADPH ratio at 100 nM after 4 hrs by Western blot analysis relative to control. In kind it is cell-based. In short, it runs like this: as §2
For test [12] the target is unchanged. Put plainly: Protac activity against cereblon/cullin 4A/ERalpha in human MCF7 cells assessed as ERalpha degradation by measuring ER protein/GADPH ratio at 1000 nM after 4 hrs by Western blot analysis relative to control. In kind it is cell-based. In outline: as §2
In test [13] the target is T1, von Hippel-Lindau disease tumor suppressor/Estrogen receptor/Cullin-2. Put plainly: Protac activity against VHL/cullin2/ERalpha in human MCF7 cells assessed as ERalpha degradation by measuring reduction in ER protein level pre-treated with raloxifene for 2 hrs followed by compound exposure at 30 nM for 4 hrs by Western blot analysis. In kind it is cell-based.

Activity calls are given as the source filed them. No cut-off for these calls is given here.

T2 sequence (P03372 whole entry, looked up): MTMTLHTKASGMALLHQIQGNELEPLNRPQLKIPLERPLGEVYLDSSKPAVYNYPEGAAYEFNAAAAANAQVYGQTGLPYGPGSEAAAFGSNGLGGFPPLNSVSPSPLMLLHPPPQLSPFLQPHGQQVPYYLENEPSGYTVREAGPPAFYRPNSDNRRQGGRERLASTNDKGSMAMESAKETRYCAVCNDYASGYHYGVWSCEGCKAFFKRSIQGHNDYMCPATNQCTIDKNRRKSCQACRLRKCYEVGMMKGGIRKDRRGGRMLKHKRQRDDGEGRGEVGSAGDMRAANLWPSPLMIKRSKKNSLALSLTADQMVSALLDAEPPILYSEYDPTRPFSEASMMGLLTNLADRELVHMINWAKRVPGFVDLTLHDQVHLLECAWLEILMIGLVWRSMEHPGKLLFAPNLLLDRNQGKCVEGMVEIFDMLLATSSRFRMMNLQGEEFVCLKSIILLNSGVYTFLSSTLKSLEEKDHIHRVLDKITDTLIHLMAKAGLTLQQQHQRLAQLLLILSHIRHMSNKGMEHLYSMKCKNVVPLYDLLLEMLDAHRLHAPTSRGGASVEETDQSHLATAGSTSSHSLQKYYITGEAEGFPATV
T2 sequence (Q13619 whole entry, looked up): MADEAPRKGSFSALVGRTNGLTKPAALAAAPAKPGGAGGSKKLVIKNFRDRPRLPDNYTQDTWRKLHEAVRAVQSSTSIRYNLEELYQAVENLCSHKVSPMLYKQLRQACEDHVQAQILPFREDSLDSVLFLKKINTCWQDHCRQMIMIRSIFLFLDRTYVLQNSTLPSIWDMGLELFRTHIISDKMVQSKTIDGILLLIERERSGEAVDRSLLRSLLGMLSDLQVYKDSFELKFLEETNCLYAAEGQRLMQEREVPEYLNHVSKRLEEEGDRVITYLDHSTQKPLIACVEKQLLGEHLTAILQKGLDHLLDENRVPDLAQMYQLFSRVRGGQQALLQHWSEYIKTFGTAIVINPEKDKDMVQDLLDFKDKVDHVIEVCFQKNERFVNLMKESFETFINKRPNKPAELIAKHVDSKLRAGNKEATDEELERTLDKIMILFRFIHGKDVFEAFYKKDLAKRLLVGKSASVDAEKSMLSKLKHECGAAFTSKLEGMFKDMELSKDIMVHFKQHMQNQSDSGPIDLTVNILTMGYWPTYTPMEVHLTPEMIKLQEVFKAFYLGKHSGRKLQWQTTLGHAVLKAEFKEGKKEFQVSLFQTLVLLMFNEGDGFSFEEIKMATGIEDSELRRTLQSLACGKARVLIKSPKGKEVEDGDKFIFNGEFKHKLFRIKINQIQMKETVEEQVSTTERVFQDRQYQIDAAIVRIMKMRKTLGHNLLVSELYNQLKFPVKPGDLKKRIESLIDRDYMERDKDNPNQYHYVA
T2 sequence (Q96SW2 whole entry, looked up): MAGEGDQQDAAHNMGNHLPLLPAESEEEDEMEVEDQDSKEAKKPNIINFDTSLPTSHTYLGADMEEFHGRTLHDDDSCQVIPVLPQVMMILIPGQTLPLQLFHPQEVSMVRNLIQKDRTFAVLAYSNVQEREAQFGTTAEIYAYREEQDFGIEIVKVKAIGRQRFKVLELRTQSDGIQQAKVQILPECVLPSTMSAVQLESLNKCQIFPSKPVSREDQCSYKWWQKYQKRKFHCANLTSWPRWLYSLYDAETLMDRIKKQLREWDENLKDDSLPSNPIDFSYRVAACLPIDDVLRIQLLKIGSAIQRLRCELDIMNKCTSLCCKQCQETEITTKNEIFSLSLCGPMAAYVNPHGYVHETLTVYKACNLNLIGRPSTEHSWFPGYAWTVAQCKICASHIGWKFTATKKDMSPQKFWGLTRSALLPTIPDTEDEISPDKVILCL
T1 sequence (P03372 whole entry, looked up): as the sequence (P03372 whole entry, looked up) above
T1 sequence (P40337 whole entry, looked up): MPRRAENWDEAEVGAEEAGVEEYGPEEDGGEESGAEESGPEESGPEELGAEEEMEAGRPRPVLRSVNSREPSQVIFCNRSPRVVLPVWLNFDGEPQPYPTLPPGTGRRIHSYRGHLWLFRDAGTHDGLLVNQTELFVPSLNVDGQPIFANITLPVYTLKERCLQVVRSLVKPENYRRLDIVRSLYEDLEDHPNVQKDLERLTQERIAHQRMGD
T1 sequence (Q13617 whole entry, looked up): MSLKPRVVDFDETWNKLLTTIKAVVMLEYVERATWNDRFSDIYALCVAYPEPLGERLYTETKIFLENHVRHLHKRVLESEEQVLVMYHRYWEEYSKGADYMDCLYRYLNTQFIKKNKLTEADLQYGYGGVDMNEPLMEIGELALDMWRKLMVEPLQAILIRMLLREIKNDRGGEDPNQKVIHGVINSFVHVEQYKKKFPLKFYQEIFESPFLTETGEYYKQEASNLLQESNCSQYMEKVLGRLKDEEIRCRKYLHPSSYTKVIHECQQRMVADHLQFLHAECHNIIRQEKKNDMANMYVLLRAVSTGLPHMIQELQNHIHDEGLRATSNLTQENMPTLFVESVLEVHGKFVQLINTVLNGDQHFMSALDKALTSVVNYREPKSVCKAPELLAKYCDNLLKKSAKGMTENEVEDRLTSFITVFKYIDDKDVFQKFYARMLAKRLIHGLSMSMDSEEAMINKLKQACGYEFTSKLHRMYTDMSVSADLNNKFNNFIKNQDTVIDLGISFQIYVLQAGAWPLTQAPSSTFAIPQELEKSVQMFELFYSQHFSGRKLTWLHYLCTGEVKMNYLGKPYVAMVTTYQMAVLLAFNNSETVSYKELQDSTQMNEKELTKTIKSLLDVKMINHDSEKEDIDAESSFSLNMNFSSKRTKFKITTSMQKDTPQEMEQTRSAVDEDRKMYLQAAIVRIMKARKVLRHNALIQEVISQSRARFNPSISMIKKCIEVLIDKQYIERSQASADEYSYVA

As to `O=C(c1ccc(OCCN2CCCCC2)cc1)c1c(-c2ccc(O)cc2)sc2cc(O)ccc12` [RALOXIFENE], the concentration for 50% growth inhibition (GI50) with MCF7 [1] came out at 0.079 nM. This compound also returned an Imax in the test with MCF7 [2] of 34%. The outcome in the test with MCF7 [3] was Active.

In test [4], `CC(=O)N[C@H](C(=O)N1C[C@H](O)C[C@H]1C(=O)N[C@@H](C)c1ccc(-c2scnc2C)cc1)C(C)(C)C` showed an IC50 of 196 nM.

`C#Cc1ccc([C@H](C)NC(=O)[C@@H]2C[C@@H](O)CN2C(=O)[C@@H](NC(C)=O)C(C)(C)C)cc1` gave an IC50 in [4] of 879 nM.

`CCNCCc1ccc(CN(CC)c2cc(OC)ccc2[C@@H]2CCc3cc(O)ccc3C2)cc1` [ELACESTRANT]: the Ratio in test [5] amounted to 89; in test [6], 171; in test [7], 159. Moreover, it took 0.028 nM to inhibit growth with MCF7 [1] by half (GI50). This compound also gave an Imax in the test with MCF7 [2] of 25.7%.

`CC(=O)N[C@H](C(=O)N1C[C@H](O)C[C@H]1C(=O)N[C@@H](C)c1ccc(C(C)(C)C)cc1)C(C)(C)C`: the IC50 in test [4] was found to be 58900 nM.

For the compound `CCN(CCOCCOCCOCCC(=O)N[C@H](C(=O)N1C[C@H](O)C[C@H]1C(=O)N[C@@H](C)c1ccc(-c2scnc2C)cc1)C(C)(C)C)CCOc1ccc(C(=O)c2c(-c3ccc(O)cc3)sc3cc(O)ccc23)cc1`, the Ratio was determined as 101 in test [5], 0.6 in test [6], 0.4 in test [7] and 67 in [8].

In the case of `CCN(CCCCCCC#Cc1cccc2c1CN(C1CCC(=O)NC1=O)C2=O)CCOc1ccc(C(=O)c2c(-c3ccc(O)cc3)sc3cc(O)ccc23)cc1` (stereo not drawn), the Ratio in [9] stood at 143; in [10] it was 135; in [11], 160; in test [12], 174.

The compound `C[C@]12CC[C@@H]3c4ccc(O)cc4C[C@@H](CCCCCCCCC[S+]([O-])CCCC(F)(F)C(F)(F)F)[C@H]3[C@@H]1CC[C@@H]2O` (stereo partly drawn) [FULVESTRANT] registered a GI50 in the test on MCF7 [1] of 0.17 nM. This compound also returned an Imax in the test with MCF7 [2] of 43.8%. Besides, the outcome in the test with MCF7 [3] was Active.

Turning to `CCN(CCCCCCCC(=O)N[C@H](C(=O)N1C[C@H](O)C[C@H]1C(=O)N[C@@H](C)c1ccc(-c2scnc2C)cc1)C(C)(C)C)CCOc1ccc(C(=O)c2c(-c3ccc(O)cc3)sc3cc(O)ccc23)cc1`, the Ratio turned out to be 21 in test [5], 0.4 in test [6], 0.3 in test [7] and 64 in test [8].

For `CC(C)C[C@H](NC(=O)[C@H](CCc1ccccc1)NC(=O)CN1CCOCC1)C(=O)N[C@@H](Cc1ccccc1)C(=O)N[C@@H](CC(C)C)C(=O)[C@@]1(C)CO1`, in test [13], the result was inactive.

In turn, `CC(=O)N[C@H](C(=O)N1C[C@H](O)C[C@H]1C(=O)N[C@@H](C)c1ccc(C2CC2)cc1)C(C)(C)C` yielded an IC50 in test [4] of 6110 nM.

Regarding `CC(=O)N[C@H](C(=O)N1C[C@H](O)C[C@H]1C(=O)N[C@@H](C)c1ccc(Cl)cc1)C(C)(C)C`, the IC50 in test [4] was 7870 nM.

`CC(=O)N[C@H](C(=O)N1C[C@H](O)C[C@H]1C(=O)N[C@@H](C)c1ccc(C(C)C)cc1)C(C)(C)C` gave an IC50 in [4] of 41000 nM.

For the compound `CCN(CCOCCOCCOCC#Cc1cccc2c1CN(C1CCC(=O)NC1=O)C2=O)CCOc1ccc(C(=O)c2c(-c3ccc(O)cc3)sc3cc(O)ccc23)cc1` (stereo not drawn), the Ratio in test [9] stood at 124; in test [10], 149; in test [11], 146; in test [12], 165.

As for `CCN(CCCCCC(=O)N[C@H](C(=O)N1C[C@H](O)C[C@H]1C(=O)N[C@@H](C)c1ccc(-c2scnc2C)cc1)C(C)(C)C)CCOc1ccc(C(=O)c2c(-c3ccc(O)cc3)sc3cc(O)ccc23)cc1`, the Ratio came to 26 in [5], 66 in test [6] and 12 in [7].

Regarding `CCC(=C(c1ccccc1)c1ccc(OCCN(CC)CCCCCCCC(=O)N[C@H](C(=O)N2C[C@H](O)C[C@H]2C(=O)N[C@@H](C)c2ccc(-c3scnc3C)cc2)C(C)(C)C)cc1)c1ccccc1`, the Ratio in test [5] was found to be 103; in test [6], 97; in [7], 2.4.

Turning to `CCN(CCCCCCCC(=O)N[C@H](C(=O)N1C[C@H](O)C[C@H]1C(=O)N[C@@H](C)c1ccc(-c2scnc2C)cc1)C(C)(C)C)CCOc1ccc(Cn2c(-c3ccc(O)cc3)c(C)c3cc(O)ccc32)cc1`, the Ratio was determined as 74 in [5], 10 in test [6] and 0.2 in test [7].

The record behind these values is ChEMBL document CHEMBL4368943 (J Med Chem, 2019).
